Measurements taken from the EternaBench riboswitch data.

Test system: MS2 coat protein
Assay: apparent Kd, MS2 coat protein; higher = weaker binding; RNA-MaP array; FMN 200 µM where present
Method in brief: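 Apparent Kd: the median of filtered binding-curve fits from single clusters. Designs were transcribed on Illumina sequencing-chip clusters by stalled E. coli RNA polymerase and titrated with SNAP-549-labelled MS2 coat protein from 0.7 or 1.5 nM, doubling to 3 µM, in 100 mM Tris-HCl pH 7.5, 80 mM KCl, 4 mM MgCl2, BSA, DTT, yeast tRNA and Tween-20. Each series ran without and then with constant ligand, and green signal was normalised to red-channel RNA signal and control-cluster median Fmax.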

[1] = designed as: OFF switch for flavin mononucleotide, no ligand
[2] = ligand present: flavin mononucleotide, designed as: OFF switch for flavin mononucleotide
[3] = designed as: ON switch for flavin mononucleotide, no ligand
[4] = ligand present: flavin mononucleotide, designed as: ON switch for flavin mononucleotide

Sequence	apparent Kd [1] [nM]	apparent Kd [2] [nM]	apparent Kd [3] [nM]	apparent Kd [4] [nM]
UUAAAUCAUGUAGGAUAUGCAUGGCGAAGCUACGCAGAAGGACAUGAGGAUCACCCAUGUUAUAGGUACCCAGUUCGGUGCCAA	115	200		
GUCGUGCGGCUUUGCUGUACGAGUACAUGAGGAUCACCCAUGUAGGAUAUGGUUCGUUUUGCGUGCUAGAAGGGCGUGCGUUGU	25.7	21.3		
GGGUACAUCGGAGGAUAUAAUGUAAAUACAUGAGGAUCACCCAUGUCGAUGGAGACAUCGGAGAUUGAGAAGGCCGAUGUACCG			110	38.4
AAGGAAACCACAGGAUAUGGCUAGCAUAGCUAGCCAGAAGGGUGGUCGAAACCAUGUAAAUACAUGAGGAUCACCCAUGUGUCC			189	271
ACUGUCCGAGAGAAGGGAACAUGAGGAUCACCCAUGUUACCUCACCUGGUGACGGAACUCCAAGUUCAGGAUAUCUCGAGCGGU	4.72	6.53		
AUCCUGCGAGGAUAUACAUAGUUUUUUUCGUUUUGUCUCGAACAUGAGGAUCACCCAUGUAGAAGGUGCUUCAC	71.5	66.9		
GGGUGUGAAGGAUAUACAUGAGGAUCACCCAUGUGAGAGGAGGAGGUUGAGGAGGUUGGUAGAAGGUCAGGAGG	169	142		
CAGCAUCAUGUAGGAUAUGCGUGGCGAAGCUAUGCAGAAGGACAUGAGGAUCACCCAUGUCUUAGCUAGCGUACUAGCUUGCUG	7.5	21.4		
GGGCAAAAGUAGAAGGGAUAUACGAAAAGUAUAUCAGGAUAUACAUGAGGAUCACCCAUGUUCUGAAAGUGAAAAUCCUCCCUA	40.8	317		
AGCAGAACGUCAGGAUAUGUGGGUACUUUAGUCACAUGAGGAUCACCCAUGUAGGACUGCGAUCAACAGAAGGGACAAUUAGCA			279	16.2
CCUAUACAUGAGGAUCACCCAUGUCAGGAUAUAGAAAGCCGCGGAAUAGGACACGGCACUAGAAGGGACUGGCU	29.7	36.1		
GGUGGACAUGAGGAUCACCCAUGUGAGGAUAUCGGCUAUCUACUCGCUGACGGCUGCUCGAGAAGGCGCAUUGU	62.1	58.8		
CGCUCUAUAUAUUUGGCAAGAAUCAGAAGGCGUUACAUGAGGAUCACCCAUGUUUUGUAUAGUAACGAGGAUAUGAUAUGAGCG	13.3	13.3		
AUUGCCUUUGUCAGGAUAUCUGAGGUCGAAAGUGAAGAGAAGGGACAUGAGGAUCACCCAUGUAGUGGUACGCA	144	431		
AAAGGAUCAGGAUAUGCGUGGAAAAAGUGUAUUCAAAAAAAACAUGAGGAUCACCCAUGUAGAAGGGAUCCAAA	182	657		
GACACUAUGUUUGUCAGAUAGAGAGAGGAUAUGGCUCAUGAGACAUGAGGAUCACCCAUGUAUAAUCAGAAGGCUCGAGUACGA			11.5	9.17
AGGAGAAAUGUAGGAUAUGGGCGGGCAUAUGGGCAAAGCGCAUAUGCCCGCCCAGAAGGACAUGAGGAUCACCCAUGUUUCCCU	13.2	11.1		
AGCUAGUCAGGAUAUACGAACACGUCAAAAGACUUGAAGGGACAUGAGGAUCACCCAUGUAGAAGGGACUAGCA	35.1	123		
AAUCCACAUGAGGAUCACCCAUGUCAGGAAAUGACAGGAUAUAGCGAAAAAAAAAAAAAGCUAGAAGGGUCUAAUU			175	67.5

Sequence	apparent Kd [1] [nM]	apparent Kd [2] [nM]	apparent Kd [3] [nM]	apparent Kd [4] [nM]
CGGUAACAUGAGGAUCACCCAUGUGAGGAUAUCGUACGUUCGUCGAAAGACGAUCGUACGAGAAGGCAUGACCG	47.5	22.2		
CUCAUGUCAGGAUAUCAGUAGUAAAAAAAUAAAAUUACUACUGAGAAGGGACAUGAGGAUCACCCAUGUCCGGG	20.4	18.4		
GGAUGACAAAGUCAUCCUAUUCGAACAUGAGGAUCACCCAUGUAGGAUAUGGUACUCAAAGAGUACCAGAAGGACAUGUGCUUU	36.2	127		
AAACAUGUCCGAGGAUAUCUGGAAACAUUUUCAAGAGAAGGCGGACAUGAGGAUCACCCAUGUCUCUCCUCAUCAAAUCCAAGC	8.2	44.9		
CCACGUCACAUAUACAUGAGGAUCACCCAUGUCAAAAGACAUGAGGAUAUGGAUCCUAAUUGGAUCCAGAAGGCAUGGACGUGG			757	50.8
UCCCUAAGGCGGACCGACCAUACAUGAGGAUCACCCAUGUCGAGAAGGUGCUCACGGGUGGGUGGCAAGGAUAUCGGGUCGGAA			69.8	36.5
AAUUAUUAUUGAGGAUAUCGUAUUGAAACAAUACGAGAAGGCGGUAUAAACAUGAGGAUCACCCAUGUGAGCCUGAUGCUUAUG	28.4	58.9		
CCAGCGUGUGUGAGGAUAUGCUGGUCCUUGGAUCAGCAGAAGGCACAUGAGGAUCACCCAUGUGAGGACGUUGG	22.4	94.5		
AAAAUCAAUGCAGGAUAUACAUGAGGAUCACCCAUGUAGGUUGACCCUAAUACGGGCGAUUUGCAGUAGAAGGGCAAGAAGAAA	50.7	63.4		
AAAAAACAUGAGGAUCACCCAUGUGAGGAUAUCUGUAUCCAAAAGGAAGUGUAGGAUCAGAGAAGGCACUAGGA	68.1	123		
CCCGGGUUAGGAUAUUUGGGCCCGGGCGAACGCCCGGGCCCGGAGAAGGGACAUGAGGAUCACCCAUGUCCGGG	21.2	19.2		
GGACGUCACAUUAACAUGAGGAUCACCCAUGUGAAAACACAUGAGGAUAUGGAUCCUAAUUGGAUCCAGAAGGCAUGGACGUCC				6.6
AAACACGGACAUGAGGAUCACCCAUGUGGCGAAAGCCUUGGAAGAAGGCCGAUUGCAAAGCAAUCGGAGGAUAUUCAUACCGUG				5.57
CUUCUGUGAGGAUAUGUUAGUUCCCAGCAAAUCGCUGGGAGACAGAAGGCACAUGAGGAUCACCCAUGUGGGCG	39.2	221		
UGGUACUAGGGAGGAUAUGGGAAGAUACAUGAGGAUCACCCAUGUUUAAGAAUGCCGAGAGGCAACUAGAAGGCCCUUGUACCU			444	19.3
AUUAUGCAGCAGGAUAUCGAUCCGCAGUAUGAUCGAGAAGGGCUGACAUGAGGAUCACCCAUGUGCGUCCUAGG	43.6	155		
GAUCCUUCUGUUAGGAUAUGCUACGGGCUUCCGCUGCAGAAGGAACAUGAGGAUCACCCAUGUCAAAUAAAAUC	20.1	80.2		
UGAUAACAUGUAGGAUAUGCAGCAUUGACCAUUGCAGAAGGACAUGAGGAUCACCCAUGUACCGAUACAAUGGGAUCACGCAAU	15.3	18.5		
CCAUUCAGAGGAUAUGCGCAUAGAUAAGACUUUGUUUCUUAACAUGAGGAUCACCCAUGUAGAAGGCUGUACCC	24.1	21		

Sequence	apparent Kd [1] [nM]	apparent Kd [2] [nM]	apparent Kd [3] [nM]	apparent Kd [4] [nM]
UUACCUCAUGAGAAGGACAUGAGGAUCACCCAUGUAGGAUAUCGUGGGAGACAGGUAUUGAAUCUUCGGAUUCAAUACCAGUCU			396	27.6
GUGGUACAUGAGGAUCACCCAUGUUAGGAUAUCGCGUGAGGUAAAACUUACACACACACGAGAAGGGACGACAU	88.6	56.2		
UUAUGUUAUGUAGGAUAUCACUUUAAUUGAUUAAUAUAUGAAUAUUGAAUUUGAGAAGGACAUUUACAUGAGGAUCACCCAUGU	16.2	13.6		
CCGAUACGAGGAUAUACAUGAGGAUCACCCAUGUAGUGGACCGAGCGUCGGUGUCUCAGUAGAAGGCGUUAAGA	16.2	17.3		
UUUAGGAGUCAAGGAUAUGCUACCGUUUCGGUAGCAGAAGGUGAUCACAUGAGGAUCACCCAUGUAUGCAUGCGUGAGCGUGCU			50.1	623
GACGGUGAUGUAGGAUAUACGCUGGAAUACAGCGUAGAAGGACAUGAGGAUCACCCAUGUAAAGUGUCUCUAAAUAACACCGUC	21.5	47.2		
UAAAAGCGAGGAUAUACAUGAGGAUCACCCAUGUGAAAGAAAAAUAAAAAAAAAAAAAGUAGAAGGCGCUAAAA	62.1	58.4		
GCUAGUAUUGCAGGAUAUUGAGAAUAAUUAUUACAAGAAGGGCAUAACAUGAGGAUCACCCAUGUAUUCCUUAAUGAUACUAGC	6.31	7.13		
UCUGGUCGAGGAUAUACAAUCGUGCUUCGGCACGUAAGAUCACAUGAGGAUCACCCAUGUAGAAGGUGACCAGA	27.1	131		
GUAGCAUUAUAAGGAUAUUCAUACCGGAAACGGACAUGAGGAUCACCCAUGUGGCGAAAGCCUUGGGAGAAGGUAUUAUGCUAC			537	24.9
GGGUGACAUGAGGAUCACCCAUGUGAGGAUAUCUGGAUACUCUUUAUUUUAGAUAUCCAGAGAAGGCACACCCU	501	306		
GUCAGGAAUGUAGGAUAUCGUCAGGAUAACUGGCGAGAAGGACAUGAGGAUCACCCAUGUAAAAUGAAAGAUAAUAAACCUGGC	19.3	31.1		
AUGCGGUCAGGAUAUGCAUGGCGGGACUUGCGUCGUGGCGUGGAGAAGGGACAUGAGGAUCACCCAUGUGGCGA	77.3	82.6		
AAUAUGUUGCAGAAGGCCAUGUUGUGGUAGUGCCUCAUGACAUGAGGAUCACCCAUGUCUGUGAUGGAGGAUAUGCAAUAUAUU	8.15	37		
AUAUAAUAUCAGGAUAUGACUAGCCUCGGCUAGUCAGAAGGGAUGACAUGAGGAUCACCCAUGUGAUCAUAUAU	32.8	156		
CCACGGUAUGUAGGAUAUGCAUAGCAUUGCUAUGCAGAAGGACAUGAGGAUCACCCAUGUAUGUAUUCCAUACUAAUCCCGUGA	5.96	5.3		
AGGAGUAAAGGGAAUAACAUGAGGAUCACCCAUGUAUGGGAGAGAAGGCAGAUUGGAGGACGAUCUGAGGAUAUUUAAACUCUA			53.5	20.1
AAAACAUGAGGAUCACCCAUGUAAAGAUCGGUUAAUAGAGGUGAGGAUAUACGAACUUUUGGGUAGUAGAAGGCACUGGGUACA			58.1	44
